Screening results (PubChem)
Hits are enriched below; roughly 1.9% of the tested compounds scored in any of these assays.
DENV2 CPE rescue = protects cells from dengue virus 2 cytopathic effect; DENV2-infected cells, cytopathic effect rescue, plate reader; CPE inhibition, % at 9.99 µM; 1.7% of 350,000 active; in the data active = CPE inhibition above about 20%, passing the limit was not always enough; inconclusive = no clear call, values can overlap the other calls; tested in BHK-21 cells;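 note: 0% = median of neutral control wells and 100% = median of positive control wells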
XiGFP reactiv = X-chromosome reactivation activator; AID 743238; XiGFP mouse fibroblasts, % GFP-positive cells imaging, 3 d; cells co-treated with 5-aza-dC sensitizer; scaled so ellipticine positive control = 100%; activation, % at 7.58 µM; 0.055% of 360,000 active;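 active = mean normalized replicate activation at least 10% and every replicate at or above 10%; inconclusive = only one of the two criteria met; inactive = mean below 10% and not all replicates reach 10%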;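 note: 0% = median of on-plate neutral control wells and 100% = ellipticine 6 µM median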
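System: SV40-immortalized XiGFP fibroblast cells, line 68-5-11 / Incubation: 3-day compound exposure, then 15 min fixation at room temperature / Compound: single concentration per compound, delivered by pin transfer / Buffer or medium: DMEM plus 5-aza-dC sensitizer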
CFTR F508del cor = correctors of CFTR F508del function in bronchial epithelial cells; activity (quench increase), % at 7.58 µM; CFBE cells, YFP halide quenching; stimulated with forskolin plus potentiator P3; % fluorescence drop versus neutral controls; 0.36% of 350,000 active;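 active = mean added fluorescence quench of at least 8% versus neutral control, with both replicates also reaching 8%; inconclusive = only one of the mean or replicate conditions met; inactive = mean below 8% and not both replicates reaching 8%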;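 note: cells transiently co-express mutant CFTR-F508del with the halide-sensitive YFP; corrector assay measuring rescue of mutant channel to the surface after 24 h compound exposure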
FN deposit inh = fibronectin deposition inhibition | 0.086% of 350,000 active | AID 743247 | AH1F fibroblasts, Alexa488-fibronectin deposition fluorescence, overnight | inhibition, % at 12.6 µM;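 active = mean inhibition across replicates of 30% or more, regardless of how many single replicates reach that level; inconclusive = mean under 30% yet at least half of replicates reach 30%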;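 note: positive control wells lacked labelled fibronectin entirely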
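Assay system: AH1F fibroblast monolayer, labelled fibronectin deposition. Amount: 10000 cells per well. Also added: labelled fibronectin 24 nM. Compound: single-point pinned compound. Incubation: cell attachment 1 h, compound and FN exposure overnight. Detection: fluorescence after three HBSS washes, excitation 485 nm, emission 525 nm. Read-out: inhibition of fibronectin deposition signal.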
Cneo AK release = Cryptococcus neoformans lysis via adenylate kinase release; C. neoformans lysis, adenylate kinase release luminescence, 4 h; normalised: neutral wells 0, clomiphene wells 100; lysis activity, % at 15 µM; 0.2% of 360,000 active; AID 651654;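 active = mean lysis activity across replicates of at least 80%, whatever share of replicates individually reach that level; inactive = mean lysis activity below 80%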
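Assay system: Cryptococcus neoformans yeast cells / Dosing: single-point compound dose / Timing: 4 h at 37 °C static, read 1 h later / Measured by: luminescence of released adenylate kinase using an AK detection reagent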
PGC1a acetyl inh = lowers PGC1a acetylation signal in U2OS cells; inhibition, % at 15.6 µM; AlphaScreen anti-acetyl-lysine; with virally co-expressed GCN5 acetyltransferase; AID 651687; 0.17% of 350,000 active;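 active = every replicate shows inhibition of at least 40%; inconclusive = mean inhibition at least 40% but some replicate below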;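 note: 0% = neutral control wells and 100% = positive control wells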
The depositor's hits bear a star.

What do the screens show for `C[C@H]1CC=CC[C@H](c2ccc(F)cc2)NC(=O)[C@H](C)N(C)C(=O)c2ccccc2O1` (mixture of isomers)?
XiGFP reactiv: 0; FN deposit inh: 6

How did CN1C[C@@H]2[C@H](c3ccccc31)[C@H](CO)N2C(=O)CN1CCOCC1 do in these assays?
DENV2 CPE rescue: 37*; XiGFP reactiv: 0; CFTR F508del cor: -1; Cneo AK release: -2; PGC1a acetyl inh: 1

Results for CN(C)C(=O)c1ccc(-c2ccccc2[C@@H]2[C@@H](C#N)N(C(=O)C3CCCCC3)[C@@H]2CO)cc1 ?
DENV2 CPE rescue: 1; XiGFP reactiv: 0; CFTR F508del cor: 4; FN deposit inh: -11; PGC1a acetyl inh: -6

Results for COc1ccc(N(C)S(=O)(=O)c2cccc(C(=O)NCC3CCCCC3)c2)cc1 ?
DENV2 CPE rescue: -6; XiGFP reactiv: 0; CFTR F508del cor: 8.7*

Results for C[C@H](CO)N1C[C@H](C)[C@H](CN(C)C(=O)C2CCC2)Oc2cc(C#CCN(C)C)ccc2S1(=O)=O ?
DENV2 CPE rescue: 4; XiGFP reactiv: 0; CFTR F508del cor: 0; Cneo AK release: 2; PGC1a acetyl inh: -1

What do the screens show for `CN(C)S(=O)(=O)c1cccc2c1C(=O)c1ccccc1C2=O`?
DENV2 CPE rescue: 23*; XiGFP reactiv: 0; CFTR F508del cor: -1; FN deposit inh: -4

What do the screens show for `C=CCN1C(=O)[C@@]2(O[C@@H](CCn3cc([C@H](O)c4ccccc4)nn3)[C@H]([Si](C)(C)c3ccc(OC)cc3)[C@H]2C)c2cc(N3CCOC3=O)ccc21`?
DENV2 CPE rescue: 42*; CFTR F508del cor: 12*; Cneo AK release: -2

Results for C[C@H]1CN([C@@H](C)CO)C(=O)Cc2cc(NC(=O)Nc3ccc4c(c3)OCO4)ccc2O[C@@H]1CN(C)Cc1ccc(C(=O)O)cc1 ?
XiGFP reactiv: 0; CFTR F508del cor: 1; Cneo AK release: 0; PGC1a acetyl inh: -1

How did O=C(COC(=O)c1c(F)cccc1F)NCc1ccc2c(c1)OCO2 do in these assays?
DENV2 CPE rescue: -7; XiGFP reactiv: 0; CFTR F508del cor: 0; FN deposit inh: 3; Cneo AK release: 0; PGC1a acetyl inh: -6

What do the screens show for `O=C(CN(C1CCCCC1)S(=O)(=O)c1ccc(F)cc1)NCC1CCCO1` (configuration not stated)?
DENV2 CPE rescue: 0; XiGFP reactiv: 1; CFTR F508del cor: 21*; Cneo AK release: -1; PGC1a acetyl inh: 35

What do the screens show for `COc1ccc([N+](=O)[O-])c(S(=O)(=O)c2ccc(Cl)cc2)n1`?
DENV2 CPE rescue: -3; XiGFP reactiv: 0; CFTR F508del cor: -1; FN deposit inh: 17; Cneo AK release: 1; PGC1a acetyl inh: 45*

Results for COc1ccc(OS(=O)(=O)Cc2ccccc2)cc1 ?
DENV2 CPE rescue: -9; XiGFP reactiv: 0; CFTR F508del cor: -3; FN deposit inh: 5; Cneo AK release: 4; PGC1a acetyl inh: 4

How did CCC(=O)N(C)C[C@H]1Oc2cc(C#CC(C)(C)O)ccc2S(=O)(=O)N([C@@H](C)CO)C[C@@H]1C do in these assays?
DENV2 CPE rescue: 8; XiGFP reactiv: 0; CFTR F508del cor: -1; FN deposit inh: -12; Cneo AK release: 98*; PGC1a acetyl inh: -3

Results for C[C@@H]1CN([C@@H](C)CO)S(=O)(=O)c2ccc(C3=CCCCC3)cc2O[C@H]1CN(C)Cc1ccccc1 ?
XiGFP reactiv: 0; CFTR F508del cor: -3; FN deposit inh: -3; PGC1a acetyl inh: 37

Results for O=C(c1ccccc1F)N1CC[C@@H]2[C@H]1c1cc(C#Cc3ccccc3)ccc1N[C@@H]2CO ?
XiGFP reactiv: 0; CFTR F508del cor: -2; FN deposit inh: -3; Cneo AK release: 5; PGC1a acetyl inh: 0

Results for CCCNC(=O)N[C@H]1C=C[C@H](CC(=O)NC2CCC2)O[C@H]1CO ?
DENV2 CPE rescue: 26*; XiGFP reactiv: 0; CFTR F508del cor: 1; FN deposit inh: -20; Cneo AK release: -1; PGC1a acetyl inh: 13

What do the screens show for `C[C@@H]1CN([C@@H](C)CO)C(=O)c2cccc(NC(=O)C3CCCCC3)c2O[C@@H]1CN(C)Cc1ccccc1`?
DENV2 CPE rescue: -9; XiGFP reactiv: 0; CFTR F508del cor: 1; PGC1a acetyl inh: 1

How did O=C(NC(C(=O)N1CCCC1C(=O)NC1CCCC1)c1ccccc1)c1cccs1 (configuration not stated) do in these assays?
DENV2 CPE rescue: 47*; XiGFP reactiv: 0; CFTR F508del cor: 0; FN deposit inh: 0

How did CC(=O)c1ccc(Nc2cc(C)nc3c(C)cc(C)cc23)cc1 do in these assays?
DENV2 CPE rescue: 3; XiGFP reactiv: 0; CFTR F508del cor: 17*; FN deposit inh: 1; PGC1a acetyl inh: 39

What do the screens show for `COc1ccc([C@@H]2[C@@H]3C(=O)N(C(C)(C)C)C(=O)[C@@H]3[C@]3(Cc4ccccc4)C(=O)N(c4ccc(C(F)(F)F)cc4)C(=O)N23)cc1`?
DENV2 CPE rescue: -3; XiGFP reactiv: 0; CFTR F508del cor: 9.0*; FN deposit inh: -4; Cneo AK release: 0; PGC1a acetyl inh: 3

What do the screens show for `C[C@H](CO)N1C[C@H](C)[C@@H](CN(C)C)Oc2ccc(NC(=O)Nc3ccc(F)cc3)cc2C1=O`?
DENV2 CPE rescue: 75*; XiGFP reactiv: 0; CFTR F508del cor: -1; Cneo AK release: 0; PGC1a acetyl inh: -5

Results for C[C@H](CO)N1C[C@H](C)[C@@H](CN(C)Cc2ccc(C(=O)O)cc2)Oc2ccc(NC(=O)Nc3cccc4ccccc34)cc2CC1=O ?
DENV2 CPE rescue: 77*; XiGFP reactiv: 2; CFTR F508del cor: 0; FN deposit inh: 7; Cneo AK release: 0; PGC1a acetyl inh: 6

Results for CO[C@H]1CN(C)C(=O)c2cc(NC(=O)C3CC3)ccc2OC[C@@H](C)N(Cc2cncnc2)C[C@H]1C ?
DENV2 CPE rescue: -1; XiGFP reactiv: 1; CFTR F508del cor: 5; FN deposit inh: 6; Cneo AK release: 84*; PGC1a acetyl inh: 3

Results for CCCNC(=O)c1ccc2c(=O)c(O)c(-c3ccc(F)cc3)[nH]c2c1 ?
Cneo AK release: 2; PGC1a acetyl inh: 7

What do the screens show for `CCCNC(=O)C[C@H]1CC[C@H]2[C@@H](COC[C@H](O)CN2C(=O)Nc2ccccc2OC)O1`?
DENV2 CPE rescue: 21*; XiGFP reactiv: 0; CFTR F508del cor: -1; FN deposit inh: -11; Cneo AK release: 2; PGC1a acetyl inh: 16
